Data reported in the RNAGym collection of RNA variant scans (doi:10.1002/anie.201605470).

B1: Osa-1-4 twister ribozyme (parent)
chain: CCGCCUAACACUGCCAAUGCCGGUCCCAAGCCCGGAUAAAAGUGGAGGGGGCGG

Variants of: B1
Experiment: self-cleavage, relative activity (ratio to wild type); higher = more cleavage; co-transcriptional
How it was run: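 A DNA template was synthesised for a 54-nucleotide twister ribozyme from Oryza sativa, with 97 % wild-type base and 1 % of each other base at each of the 48 positions downstream of the cleavage site. The ribozyme cleaved itself co-transcriptionally during 2 h of in vitro transcription at 37 °C. Reverse transcription with a template-switching oligonucleotide, PCR amplification and deep sequencing followed, and cleavage status came from reads with or without upstream sequence. Relative activity is the fraction cleaved normalised to wild type.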

Q: Which self-cleavage does the source give for CCGCCUAACUCUGCCACUGCCGGUCCCAAGCCCGGAUAAAAGUGGAGGGGGCGG here?
A: 0.04

Q: For CCGCCUAACUCUGCCAGUGCCGGUCCCAAGCCCGGAUAAAAGUGGAGGGGGCGG, which self-cleavage is on record?
A: 0.07

Q: Which self-cleavage does the source give for CCGCCUAACUCUGCCAUUGCCGGUCCCAAGCCCGGAUAAAAGUGGAGGGGGCGG here?
A: 0.08

Q: Which self-cleavage does the source give for CCGCCUGACUCUGCCAAUGCCGGUCCCAAGCCCGGAUAAAAGUGGAGGGGGCGG here?
A: 0.08

Q: For CCGCCUUACUCUGCCAAUGCCGGUCCCAAGCCCGGAUAAAAGUGGAGGGGGCGG, which self-cleavage is on record?
A: 0.03

Q: For CCGCCUCACUCUGCCAAUGCCGGUCCCAAGCCCGGAUAAAAGUGGAGGGGGCGG, which self-cleavage is on record?
A: 0.02

Q: For CCGCCUAACGCUGCCAAUGCCGGUCCCAAGCCCGGAUAAAAGUGGAGGGGACGG, which self-cleavage is on record?
A: 0.28

Q: Which self-cleavage does the source give for CCGCCUAACGCUGCCAAUGCCGGUCCCAAGCCCGGAUAAAAGUGGAGGGGCCGG here?
A: 0.08

Q: Which self-cleavage does the source give for CCGCCUAACGCUGCCAAUGCCGGUCCCAAGCCCGGAUAAAAGUGGAGGGGUCGG here?
A: 0.18

Q: With CCGCCUAACUCUGCCAAUGCCGGUCCCCAGCCCGGAUAAAAGUGGAGGGGGCGG as the variant, how does the self-cleavage read?
A: 0.03

Q: For CCGCCUAACUCUGCCAAUGCCGGUCCCGAGCCCGGAUAAAAGUGGAGGGGGCGG, which self-cleavage is on record?
A: 0.04

Q: Which self-cleavage does the source give for CCGCCUAACUCUGCCAAUGCCGGUCCCUAGCCCGGAUAAAAGUGGAGGGGGCGG here?
A: 0.05

Q: Which self-cleavage does the source give for CCGCCUAACGCUGCCAAUGCCGGUCCCAAGCCCAGAUAAAAGUGGAGGGGGCGG here?
A: 0.24

Q: For CCGCCUAACGCUGCCAAUGCCGGUCCCAAGCCCCGAUAAAAGUGGAGGGGGCGG, which self-cleavage is on record?
A: 0.12

Q: With CCGCCUAACGCUGCCAAUGCCGGUCCCAAGCCCUGAUAAAAGUGGAGGGGGCGG as the variant, how does the self-cleavage read?
A: 0.14

Q: Which self-cleavage does the source give for CCGCCUAACGCUGCCAAUGCCGGUCCCAAGCCCGGAUAAAAGUGGAGGGAGCGG here?
A: 0.49

Q: For CCGCCUAACGCUGCCAAUGCCGGUCCCAAGCCCGGAUAAAAGUGGAGGGUGCGG, which self-cleavage is on record?
A: 0.98

Q: With CCGCCUAACGCUGCCAAUGCCGGUCCCAAGCCCGGAUAAAAGUGGAGGGCGCGG as the variant, how does the self-cleavage read?
A: 0.82

Q: With CCGCCUAACUCUGCCAAUGCCGGUCCCAAGCCCGGAUAAAAGUGGUGGGGGCGG as the variant, how does the self-cleavage read?
A: 0.03

Q: For CCGCCUAACUCUGCCAAUGCCGGUCCCAAGCCCGGAUAAAAGUGGCGGGGGCGG, which self-cleavage is on record?
A: 0.02

Q: Which self-cleavage does the source give for CCGCCUAACUCUGCCAAUGCCGGUCCCAAGCCCGGAUAAAAGUGGGGGGGGCGG here?
A: 0

Q: For CCGCCUAACUCUGCCAAUGCCGGUCCCAAGCCCGGAUAGAAGUGGAGGGGGCGG, which self-cleavage is on record?
A: 0.08

Q: Which self-cleavage does the source give for CCGCCUAACUCUGCCAAUGCCGGUCCCAAGCCCGGAUACAAGUGGAGGGGGCGG here?
A: 0.04

Q: With CCGCCUAACUCUGCCAAUGCCGGUCCCAAGCCCGGAUAUAAGUGGAGGGGGCGG as the variant, how does the self-cleavage read?
A: 0.12

Q: For CCGCCUAACGCUGCCAAUGCCGGUCCCAAGCCCGUAUAAAAGUGGAGGGGGCGG, which self-cleavage is on record?
A: 0.4

Q: With CCGCCUAACGCUGCCAAUGCCGGUCCCAAGCCCGCAUAAAAGUGGAGGGGGCGG as the variant, how does the self-cleavage read?
A: 0.13

Q: With CCGCCUAACGCUGCCAAUGCCGGUCCCAAGCCCGAAUAAAAGUGGAGGGGGCGG as the variant, how does the self-cleavage read?
A: 0.41

Q: Which self-cleavage does the source give for CCGCCUAACGCUGCCAAUGCCGGUCCCAAGCCCGGAUAAAAUUGGAGGGGGCGG here?
A: 0.06

Q: With CCGCCUAACGCUGCCAAUGCCGGUCCCAAGCCCGGAUAAAACUGGAGGGGGCGG as the variant, how does the self-cleavage read?
A: 0.12

Q: For CCGCCUAACGCUGCCAAUGCCGGUCCCAAGCCCGGAUAAAAAUGGAGGGGGCGG, which self-cleavage is on record?
A: 0.22

Q: With CCGCCUAACGCUGCCAAUGCCGGUCCCAAGCCCGGAGAAAAGUGGAGGGGGCGG as the variant, how does the self-cleavage read?
A: 0.87

Q: With CCGCCUAACGCUGCCAAUGCCGGUCCCAAGCCCGGAAAAAAGUGGAGGGGGCGG as the variant, how does the self-cleavage read?
A: 0.67

Q: Which self-cleavage does the source give for CCGCCUAACGCUGCCAAUGCCGGUCCCAAGCCCGGACAAAAGUGGAGGGGGCGG here?
A: 0.95

Q: With CCGCCUAACUCUGCCAAUGCCGGUCCCAAGCCCGGAUAAACGUGGAGGGGGCGG as the variant, how does the self-cleavage read?
A: 0.04

Q: Which self-cleavage does the source give for CCGCCUAACUCUGCCAAUGCCGGUCCCAAGCCCGGAUAAAUGUGGAGGGGGCGG here?
A: 0.07

Q: With CCGCCUAACUCUGCCAAUGCCGGUCCCAAGCCCGGAUAAAGGUGGAGGGGGCGG as the variant, how does the self-cleavage read?
A: 0.04

Q: For CCGCCUAGCUCUGCCAAUGCCGGUCCCAAGCCCGGAUAAAAGUGGAGGGGGCGG, which self-cleavage is on record?
A: 0.05

Q: Which self-cleavage does the source give for CCGCCUACCUCUGCCAAUGCCGGUCCCAAGCCCGGAUAAAAGUGGAGGGGGCGG here?
A: 0.03

Q: For CCGCCUAUCUCUGCCAAUGCCGGUCCCAAGCCCGGAUAAAAGUGGAGGGGGCGG, which self-cleavage is on record?
A: 0.04

Q: With CCGCCUAACGCUGCCAAUGCCGGUCCCAAGCCCGGAUAAAAGUGGACGGGGCGG as the variant, how does the self-cleavage read?
A: 0.07

Q: With CCGCCUAACGCUGCCAAUGCCGGUCCCAAGCCCGGAUAAAAGUGGAUGGGGCGG as the variant, how does the self-cleavage read?
A: 0.12

Q: Which self-cleavage does the source give for CCGCCUAACGCUGCCAAUGCCGGUCCCAAGCCCGGAUAAAAGUGGAAGGGGCGG here?
A: 0.13

Q: For CCGCCUAACGCUGCCAAUGCCGGUCCCAAUCCCGGAUAAAAGUGGAGGGGGCGG, which self-cleavage is on record?
A: 0.05

Q: For CCGCCUAACGCUGCCAAUGCCGGUCCCAAGCCCGGAUAAAAGUGGAGAGGGCGG, which self-cleavage is on record?
A: 0.07

Q: With CCGCCUAACGCUGCCAAUGCCGGUCCCAAGCCCGGAUAAAAGUGGAGCGGGCGG as the variant, how does the self-cleavage read?
A: 0.06

Q: Which self-cleavage does the source give for CCGCCUAACGCUGCCAAUGCCGGUCCCAAGCCCGGAUAAAAGUGGAGUGGGCGG here?
A: 0.06

Q: With CCGCCUAACUCUGCCAAUGCCGGUCCCAAGCCCGGCUAAAAGUGGAGGGGGCGG as the variant, how does the self-cleavage read?
A: 0.03

Q: With CCGCCUAACUCUGCCAAUGCCGGUCCCAAGCCCGGUUAAAAGUGGAGGGGGCGG as the variant, how does the self-cleavage read?
A: 0.04
